Data taken from publication PMC8942385 (Medicinal chemistry research : an international journal for …, 2021).
“Also recorded” adds a separate entry of the source. Read-outs that look alike come from different tables or passages of the source.

Tests used:
5-HT1AR [1] = biological target: T1, 5-HT1AR (Homo sapiens, UniProt P08908); experiment: PDSP radioligand binding, 5-HT1AR; conditions: [3H]8-OH-DPAT
T1 sequence (P08908 1-422): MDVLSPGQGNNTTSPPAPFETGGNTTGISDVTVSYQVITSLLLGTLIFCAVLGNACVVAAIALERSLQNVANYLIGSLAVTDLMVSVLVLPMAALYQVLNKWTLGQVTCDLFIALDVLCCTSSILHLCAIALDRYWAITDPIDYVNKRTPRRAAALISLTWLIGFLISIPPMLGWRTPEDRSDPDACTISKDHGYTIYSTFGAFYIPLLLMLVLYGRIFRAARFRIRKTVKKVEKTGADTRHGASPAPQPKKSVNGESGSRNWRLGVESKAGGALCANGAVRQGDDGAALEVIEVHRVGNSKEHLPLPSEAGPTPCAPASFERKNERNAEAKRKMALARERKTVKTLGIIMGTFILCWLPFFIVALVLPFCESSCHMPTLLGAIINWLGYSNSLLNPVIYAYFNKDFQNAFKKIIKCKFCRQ
Procedure, shortened: (§1)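 Radioligand competition binding run by NIMH-PDSP. Radioligands: [3H]8-OH-DPAT (5-HT1AR), [3H]Ketanserin (5-HT2AR), [3H]LSD (5-HT2BR), [3H]SCH23390 (D1R, D5R), [3H]N-Methylspiperone (D2R, D3R, D4R). […] Ki given as mean ± SEM of at least 3 independent assays, each in triplicate.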

5-HT7R [2] = biological target: T2, 5-HT7R (Homo sapiens, UniProt P34969); experiment: PDSP radioligand binding, 5-HT7R
D4R = biological target: T3, D4R (Homo sapiens, UniProt P21917); experiment: PDSP radioligand binding, D4
T3 sequence (P21917 1-419): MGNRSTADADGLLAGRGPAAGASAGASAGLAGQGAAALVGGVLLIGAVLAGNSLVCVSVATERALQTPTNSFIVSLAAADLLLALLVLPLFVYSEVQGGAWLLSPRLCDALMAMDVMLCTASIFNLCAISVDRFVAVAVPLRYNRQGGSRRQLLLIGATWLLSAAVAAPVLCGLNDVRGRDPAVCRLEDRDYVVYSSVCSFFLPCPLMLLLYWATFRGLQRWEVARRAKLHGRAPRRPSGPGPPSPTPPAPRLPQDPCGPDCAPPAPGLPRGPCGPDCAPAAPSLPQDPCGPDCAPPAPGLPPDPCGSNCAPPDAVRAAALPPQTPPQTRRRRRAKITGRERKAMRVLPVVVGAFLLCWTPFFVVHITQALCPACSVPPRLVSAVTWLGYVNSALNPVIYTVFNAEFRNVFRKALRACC
Procedure, shortened: as §1

D2R = D2R (Homo sapiens, UniProt P14416); experiment: PDSP radioligand binding, D2
Procedure, shortened: as §1

[3] = Configurational stability of separated enantiomers; format: physicochemical; conditions: after chiral HPLC separation
D5R = D5R (Homo sapiens, UniProt P21918); experiment: PDSP radioligand binding, D5; conditions: for inhibition at 10 µM: read-out: Binding, D5: inhibition threshold class
D5R, sequence (P21918 whole entry): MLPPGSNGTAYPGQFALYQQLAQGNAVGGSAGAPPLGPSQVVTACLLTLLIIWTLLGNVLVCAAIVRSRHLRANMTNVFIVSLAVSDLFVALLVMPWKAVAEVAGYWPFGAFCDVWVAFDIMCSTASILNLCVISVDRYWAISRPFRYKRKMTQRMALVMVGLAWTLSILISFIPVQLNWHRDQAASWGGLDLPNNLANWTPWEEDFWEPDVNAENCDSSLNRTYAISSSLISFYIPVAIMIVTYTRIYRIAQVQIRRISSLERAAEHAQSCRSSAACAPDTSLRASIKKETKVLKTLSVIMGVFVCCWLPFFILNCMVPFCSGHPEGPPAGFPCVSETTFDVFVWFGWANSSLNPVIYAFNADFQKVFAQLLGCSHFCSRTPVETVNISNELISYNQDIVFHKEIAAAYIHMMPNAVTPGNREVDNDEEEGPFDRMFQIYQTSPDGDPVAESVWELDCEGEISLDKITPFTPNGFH
Procedure, shortened: as §1

5-HT2CR = biological target: T4, 5-HT2CR (Homo sapiens, UniProt P28335); experiment: PDSP radioligand binding, 5-HT2CR
T4 sequence (P28335 33-458): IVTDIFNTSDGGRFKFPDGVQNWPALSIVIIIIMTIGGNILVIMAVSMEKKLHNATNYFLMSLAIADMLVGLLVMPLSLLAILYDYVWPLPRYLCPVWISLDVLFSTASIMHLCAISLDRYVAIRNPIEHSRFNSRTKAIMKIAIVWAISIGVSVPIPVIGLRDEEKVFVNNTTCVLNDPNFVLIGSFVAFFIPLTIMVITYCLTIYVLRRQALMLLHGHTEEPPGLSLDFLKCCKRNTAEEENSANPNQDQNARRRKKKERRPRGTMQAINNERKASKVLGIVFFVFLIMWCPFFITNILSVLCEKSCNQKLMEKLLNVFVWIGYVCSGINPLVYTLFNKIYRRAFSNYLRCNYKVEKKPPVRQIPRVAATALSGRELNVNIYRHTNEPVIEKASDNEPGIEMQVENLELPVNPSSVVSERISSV

h5-HT7A [4] = biological target: T5, h5-HT7A (Homo sapiens, UniProt P34969); experiment: HEK-5-HT7A / cAMP functional assay; format: cell-based; conditions: agonist mode
T5 sequence (P34969 1-445 isoform P34969-2): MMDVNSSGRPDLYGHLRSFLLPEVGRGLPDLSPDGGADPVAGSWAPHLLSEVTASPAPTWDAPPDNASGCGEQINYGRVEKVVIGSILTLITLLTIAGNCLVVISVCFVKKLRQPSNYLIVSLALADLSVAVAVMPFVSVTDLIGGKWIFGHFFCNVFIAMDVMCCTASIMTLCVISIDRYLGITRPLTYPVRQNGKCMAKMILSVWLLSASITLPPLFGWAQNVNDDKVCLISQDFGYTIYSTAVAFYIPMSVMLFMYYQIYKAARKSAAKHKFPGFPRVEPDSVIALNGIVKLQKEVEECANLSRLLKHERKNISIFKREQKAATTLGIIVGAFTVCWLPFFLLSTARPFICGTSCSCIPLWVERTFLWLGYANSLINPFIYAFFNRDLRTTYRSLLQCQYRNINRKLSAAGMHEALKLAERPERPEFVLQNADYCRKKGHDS

D1R = D1R (Homo sapiens, UniProt P21728); experiment: PDSP radioligand binding, D1; conditions: for inhibition at 10 µM: read-out: Binding, D1: inhibition threshold class
D1R, sequence (P21728 whole entry): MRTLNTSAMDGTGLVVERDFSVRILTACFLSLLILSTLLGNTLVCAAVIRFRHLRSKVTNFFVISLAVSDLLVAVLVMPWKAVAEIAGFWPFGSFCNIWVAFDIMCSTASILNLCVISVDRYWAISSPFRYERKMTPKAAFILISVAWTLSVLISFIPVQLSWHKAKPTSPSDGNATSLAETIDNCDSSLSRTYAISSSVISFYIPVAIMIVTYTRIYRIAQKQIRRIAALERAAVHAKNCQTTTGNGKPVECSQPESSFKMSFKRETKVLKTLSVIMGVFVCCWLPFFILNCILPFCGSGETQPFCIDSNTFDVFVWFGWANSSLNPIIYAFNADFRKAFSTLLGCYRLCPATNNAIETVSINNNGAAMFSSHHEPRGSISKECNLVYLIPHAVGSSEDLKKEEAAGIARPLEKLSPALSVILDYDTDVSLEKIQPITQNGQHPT
Procedure, shortened: as §1

SERT [5] = biological target: T6, SERT (Homo sapiens, UniProt P31645); experiment: PDSP radioligand binding, SERT; conditions: for Binding, SERT: inhibition threshold class: [3H]Citalopram, 10 μM concentration
T6 sequence (P31645 whole entry, species assumed): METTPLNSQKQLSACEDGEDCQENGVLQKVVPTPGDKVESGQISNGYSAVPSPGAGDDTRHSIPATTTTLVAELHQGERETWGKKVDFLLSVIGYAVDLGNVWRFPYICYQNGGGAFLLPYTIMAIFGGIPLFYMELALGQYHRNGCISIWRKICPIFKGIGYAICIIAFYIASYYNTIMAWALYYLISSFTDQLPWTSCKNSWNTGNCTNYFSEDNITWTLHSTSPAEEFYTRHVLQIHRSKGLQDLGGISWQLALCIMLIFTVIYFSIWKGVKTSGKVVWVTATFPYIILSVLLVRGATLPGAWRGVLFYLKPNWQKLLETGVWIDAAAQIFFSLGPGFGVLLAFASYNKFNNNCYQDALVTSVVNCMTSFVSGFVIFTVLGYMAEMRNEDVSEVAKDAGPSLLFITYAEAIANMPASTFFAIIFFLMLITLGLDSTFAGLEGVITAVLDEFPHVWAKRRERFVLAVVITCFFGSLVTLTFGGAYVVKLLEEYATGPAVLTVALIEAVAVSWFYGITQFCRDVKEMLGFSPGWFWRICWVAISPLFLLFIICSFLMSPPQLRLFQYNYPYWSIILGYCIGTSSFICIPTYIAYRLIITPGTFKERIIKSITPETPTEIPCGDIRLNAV

NET = NET (Homo sapiens, UniProt P23975); experiment: PDSP radioligand binding, NET; conditions: for Binding, NET: inhibition threshold class: [3H]Nisoxetine, 10 μM concentration
NET, sequence (P23975 whole entry): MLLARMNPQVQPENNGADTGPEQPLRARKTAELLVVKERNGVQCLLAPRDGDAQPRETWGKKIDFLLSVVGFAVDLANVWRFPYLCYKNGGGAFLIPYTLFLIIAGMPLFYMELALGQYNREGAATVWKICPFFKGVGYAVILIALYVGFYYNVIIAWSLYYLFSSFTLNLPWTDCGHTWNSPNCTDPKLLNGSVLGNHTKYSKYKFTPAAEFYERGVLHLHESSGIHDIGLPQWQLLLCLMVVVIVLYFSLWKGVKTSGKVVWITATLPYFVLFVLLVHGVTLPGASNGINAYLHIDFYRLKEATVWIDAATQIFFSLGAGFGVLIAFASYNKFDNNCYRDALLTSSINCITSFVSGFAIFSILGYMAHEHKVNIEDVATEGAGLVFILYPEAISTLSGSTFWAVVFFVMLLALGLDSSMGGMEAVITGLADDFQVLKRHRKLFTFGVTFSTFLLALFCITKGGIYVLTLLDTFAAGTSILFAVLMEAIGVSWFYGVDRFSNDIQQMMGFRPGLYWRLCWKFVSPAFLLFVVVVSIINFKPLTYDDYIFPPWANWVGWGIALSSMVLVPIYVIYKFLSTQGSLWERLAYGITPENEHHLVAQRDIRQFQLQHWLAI

D3R = D3R (Homo sapiens, UniProt P35462); experiment: PDSP radioligand binding, D3; conditions: for Ki: Binding affinity constant Ki, D3, [3H]N-Methylspiperone
D3R, sequence (P35462 whole entry): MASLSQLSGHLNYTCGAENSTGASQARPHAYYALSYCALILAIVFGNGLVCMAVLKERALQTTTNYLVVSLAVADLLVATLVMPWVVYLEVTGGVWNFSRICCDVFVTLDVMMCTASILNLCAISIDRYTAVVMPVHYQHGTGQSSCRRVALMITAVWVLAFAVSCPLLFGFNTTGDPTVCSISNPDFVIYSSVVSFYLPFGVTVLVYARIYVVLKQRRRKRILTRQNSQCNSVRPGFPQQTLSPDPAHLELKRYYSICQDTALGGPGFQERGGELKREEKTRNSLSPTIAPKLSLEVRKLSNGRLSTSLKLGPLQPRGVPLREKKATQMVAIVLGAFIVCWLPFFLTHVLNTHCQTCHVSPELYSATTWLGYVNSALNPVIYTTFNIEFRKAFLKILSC
Procedure, shortened: as §1

5-HT2BR = 5-HT2BR (Homo sapiens, UniProt P41595); experiment: PDSP radioligand binding, 5-HT2BR; conditions: [3H]LSD
5-HT2BR, sequence (P41595 whole entry): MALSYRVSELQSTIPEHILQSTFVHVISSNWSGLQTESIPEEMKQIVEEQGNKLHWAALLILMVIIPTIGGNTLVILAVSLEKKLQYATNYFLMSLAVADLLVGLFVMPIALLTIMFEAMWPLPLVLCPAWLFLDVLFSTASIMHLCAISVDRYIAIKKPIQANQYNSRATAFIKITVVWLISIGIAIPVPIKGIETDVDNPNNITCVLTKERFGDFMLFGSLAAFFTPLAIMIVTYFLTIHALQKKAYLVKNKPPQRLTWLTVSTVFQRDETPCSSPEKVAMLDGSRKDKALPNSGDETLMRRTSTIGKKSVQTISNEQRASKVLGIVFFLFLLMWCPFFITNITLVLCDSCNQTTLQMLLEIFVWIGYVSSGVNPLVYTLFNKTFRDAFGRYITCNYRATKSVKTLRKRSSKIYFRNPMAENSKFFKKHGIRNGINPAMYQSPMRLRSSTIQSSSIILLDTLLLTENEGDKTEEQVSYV
Procedure, shortened: as §1

5-HT2AR = 5-HT2AR (Homo sapiens, UniProt P28223); experiment: PDSP radioligand binding, 5-HT2AR; conditions: [3H]Ketanserin
5-HT2AR, sequence (P28223 whole entry): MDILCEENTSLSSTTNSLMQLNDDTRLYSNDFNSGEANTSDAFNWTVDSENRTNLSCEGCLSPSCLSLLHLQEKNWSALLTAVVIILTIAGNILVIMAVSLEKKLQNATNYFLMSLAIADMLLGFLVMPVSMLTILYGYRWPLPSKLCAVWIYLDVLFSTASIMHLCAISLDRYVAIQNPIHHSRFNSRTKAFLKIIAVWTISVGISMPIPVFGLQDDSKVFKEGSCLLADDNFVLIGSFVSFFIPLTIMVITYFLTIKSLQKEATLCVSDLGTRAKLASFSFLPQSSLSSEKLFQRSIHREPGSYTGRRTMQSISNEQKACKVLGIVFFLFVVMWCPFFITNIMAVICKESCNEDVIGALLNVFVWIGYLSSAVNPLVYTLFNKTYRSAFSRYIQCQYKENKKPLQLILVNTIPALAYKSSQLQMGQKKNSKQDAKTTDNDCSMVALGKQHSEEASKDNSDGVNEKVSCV
Procedure, shortened: as §1

5-HT7R [6] = biological target: T2, 5-HT7R; experiment: GPCR Tango assay, β-arrestin recruitment; format: cell-based
DAT = DAT (Homo sapiens, UniProt Q01959); experiment: PDSP radioligand binding, DAT; conditions: for Binding, DAT: inhibition threshold class: [3H]WIN35428, 10 μM concentration
DAT, sequence (Q01959 whole entry, species assumed): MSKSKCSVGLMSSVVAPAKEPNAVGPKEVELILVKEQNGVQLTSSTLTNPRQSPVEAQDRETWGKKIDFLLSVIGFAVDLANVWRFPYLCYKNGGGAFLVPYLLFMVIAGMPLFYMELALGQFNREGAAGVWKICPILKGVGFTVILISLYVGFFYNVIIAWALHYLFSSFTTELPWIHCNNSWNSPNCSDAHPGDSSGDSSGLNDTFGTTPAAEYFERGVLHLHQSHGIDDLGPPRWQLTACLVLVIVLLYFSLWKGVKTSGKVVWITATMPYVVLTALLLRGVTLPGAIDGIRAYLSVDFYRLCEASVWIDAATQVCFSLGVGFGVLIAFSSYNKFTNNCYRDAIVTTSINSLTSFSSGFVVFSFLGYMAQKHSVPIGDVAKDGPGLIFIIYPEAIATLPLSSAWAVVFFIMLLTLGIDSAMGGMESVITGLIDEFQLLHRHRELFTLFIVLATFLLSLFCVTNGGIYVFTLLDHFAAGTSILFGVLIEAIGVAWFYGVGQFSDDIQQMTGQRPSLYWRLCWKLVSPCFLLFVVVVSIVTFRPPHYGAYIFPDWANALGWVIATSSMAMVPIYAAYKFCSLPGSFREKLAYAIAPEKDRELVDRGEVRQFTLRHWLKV

5-HT1AR [7] = biological target: T1, 5-HT1AR; conditions: read-out: Binding affinity constant Ki, 5-HT1AR; cited from earlier work
5-HT7R [8] = biological target: T2, 5-HT7R; conditions: read-out: Binding affinity constant Ki, 5-HT7R; Table 1; cited from earlier work
SERT [9] = biological target: T6, SERT; conditions: 10 μM concentration; cited from earlier work
h5-HT7A [10] = biological target: T5, h5-HT7A; conditions: cited from earlier work
5-HT7R [11] = biological target: T2, 5-HT7R; conditions: cited from earlier work
[12] = mean ± SEM, min 3 assays in triplicate
[13] = [3H]SCH23390, 10 μM concentration
[14] = Binding affinity constant Ki, 5-HT1AR

CC1(CCN2CCc3ccccc3C2)Cc2cc(Cl)ccc2C1=O (single isomer, unassigned; (-)) [Compound 2a, (−)-5-chloro-2-(2-(3,4-dihydroisoquinolin-2(1H)-yl)ethyl)-2-methyl-2,3-dihydro-1H-inden-1-one]
Binding affinity constant pKi ± SEM, 5-HT1AR (5-HT1AR [1]; [12]): 7.06±0.07 | Ki (5-HT1AR [1]; read-out: Binding affinity constant Ki, 5-HT1AR): 86.3 nM | Selectivity for 5-HT7R over 5-HT1AR (5-HT7R [2]): ~72 fold | Binding affinity constant pKi ± SEM, 5-HT7R (5-HT7R [2]; Table 1, [3H]LSD, mean ± SEM, min 3 assays in triplicate): 8.94 ± 0.06 | 5-HT7 Receptor Binding pKi (5-HT7R [2]; Table 3): 8.7 ± 0.1 | Ki (5-HT7R [2]; read-out: 5-HT7 Receptor Binding Ki, Table 3): 2.4 nM | Ki (5-HT7R [2]; read-out: Binding affinity constant Ki, 5-HT7R, Table 1, [3H]LSD): 1.2 nM | Binding affinity constant pKi ± SEM, D4 (D4R; [3H]N-Methylspiperone, mean ± SEM, min 3 assays in triplicate): 6.34 ± 0.07 | Ki (D4R; read-out: Binding affinity constant Ki, D4, [3H]N-Methylspiperone): 457 nM | Binding, D2: inhibition threshold class (D2R; 10 μM concentration): MT (Missed threshold of 50% inhibition at 10 μM concentration) | Racemization of separated enantiomers [3]: No racemization | Binding, D5: inhibition threshold class (D5R; [13]): MT (Missed threshold of 50% inhibition at 10 μM concentration) | Binding, 5-HT2CR: inhibition threshold class (5-HT2CR; 10 μM concentration): MT (Missed threshold of 50% inhibition at 10 μM concentration) | cAMP Hill (h5-HT7A [4]): 1.3± 0.2 | cAMP pEC50 (h5-HT7A [4]): 6.9±0.3 | cAMP Emax % (h5-HT7A [4]; normalized to maximal serotonin effect): 82.8 ± 2.6% | EC50 (h5-HT7A [4]; read-out: cAMP EC50): 126 nM | Binding, D1: inhibition threshold class (D1R; [13]): MT (Missed threshold of 50% inhibition at 10 μM concentration) | Binding, SERT: inhibition threshold class (SERT [5]): MT (Missed threshold of 50% inhibition at 10 μM concentration) | Binding, NET: inhibition threshold class (NET): MT (Missed threshold of 50% inhibition at 10 μM concentration) | Binding, D3: inhibition threshold class (D3R; 10 μM concentration): MT (Missed threshold of 50% inhibition at 10 μM concentration) | Binding affinity constant pKi ± SEM, 5-HT2BR (5-HT2BR; [12]): 6.48 ± 0.04 | Ki (5-HT2BR; read-out: Binding affinity constant Ki, 5-HT2BR): 329 nM | Binding affinity constant pKi ± SEM, 5-HT2AR (5-HT2AR; [12]): 6.08 ± 0.06 | Ki (5-HT2AR; read-out: Binding affinity constant Ki, 5-HT2AR): 834 nM | β-arrestin Emax % (5-HT7R [6]; agonist mode, Tango): 78.7 ± 5.7% | β-arrestin Hill (5-HT7R [6]; agonist mode, Tango): 1.2 ± 0.1 | β-arrestin pEC50 (5-HT7R [6]; agonist mode, Tango): 8.4 ± 0.1 | EC50 (5-HT7R [6]; read-out: β-arrestin EC50, agonist mode, Tango): 3.98 nM | Times higher activity than 5-HT in the β-arrestin pathway (5-HT7R [6]; relative to 5-HT): over 31 times | Binding, DAT: inhibition threshold class (DAT): MT (Missed threshold of 50% inhibition at 10 μM concentration)

Cc1nn(C)c(C)c1-c1cccc2c1CC[C@H](N(C)C)C2 [AS-19]
Ki (5-HT1AR [7]): 89.7 nM | Ki (5-HT7R [8]): 0.6 nM

O=C1c2ccc(Cl)cc2CC1CCN1CCc2ccccc2C1 (stereo not drawn) [Compound 1c, 5-chloro-2-(2-(3,4-dihydroisoquinolin-2(1H)-yl)ethyl)-2,3-dihydro-1H-inden-1-one]
Binding, SERT: inhibition threshold class (SERT [9]): MT (Missed threshold of 50% inhibition at 10 μM concentration) | Racemization of separated enantiomers [3]: racemizes readily; also recorded: quickly reverted to the racemic mixture in a matter of hours

CC1(CCN2CCc3ccccc3C2)Cc2cc(Cl)ccc2C1=O (stereo not drawn) [Compound 2, 5-chloro-2-(2-(3,4-dihydroisoquinolin-2(1H)-yl)ethyl)-2-methyl-2,3-dihydro-1H-inden-1-one]
Ki (5-HT1AR [1]; [14]): 1720 nM | Fold higher affinity at the 5-HT7R than clozapine (5-HT7R [2]): 2 fold | Fold lower affinity at the 5-HT7R than AS 19 (5-HT7R [2]): about 4 fold | Ki (5-HT7R [2]): 2.24 nM | Ki (D4R; Binding affinity constant Ki, D4, [3H]N-Methylspiperone): 1220 nM | Ki (D2R): 1230 nM | inhibition at 10 µM (D5R): < 50% | Ki (5-HT2CR; Binding affinity constant Ki, 5-HT2CR, [3H]Mesulergine): 1740 nM | inhibition at 10 µM (D1R): < 50% | inhibition at 10 µM (SERT [5]; read-out: Binding, SERT: inhibition threshold class): < 50% | inhibition at 10 µM (NET; read-out: Binding, NET: inhibition threshold class): < 50% | Ki (D3R): 185 nM | Ki (5-HT2BR; Binding affinity constant Ki, 5-HT2BR): 174 nM | Ki (5-HT2AR; Binding affinity constant Ki, 5-HT2AR): 904 nM | inhibition at 10 µM (DAT; read-out: Binding, DAT: inhibition threshold class): < 50%

CCOC(=O)C1(CCN2CCc3ccccc3C2)Cc2cc(Cl)ccc2C1=O (stereo not drawn) [Compound 3, ethyl 5-chloro-2-(2-(3,4-dihydroisoquinolin-2(1H)-yl)ethyl)-1-oxo-2,3-dihydro-1H-indene-2-carboxylate]
Ki (5-HT1AR [1]; [14]): 52 nM | Ki (5-HT7R [2]): 3.39 nM | inhibition at 10 µM (D4R; read-out: Binding, D4: inhibition threshold class): < 50% | Ki (D2R): 747 nM | inhibition at 10 µM (D5R): < 50% | Ki (5-HT2CR): 885 nM | inhibition at 10 µM (D1R): < 50% | Binding, SERT: inhibition threshold class (SERT [5]): MT (Missed threshold of 50% inhibition at 10 μM concentration) | Binding, NET: inhibition threshold class (NET): MT (Missed threshold of 50% inhibition at 10 μM concentration) | Ki (D3R): 134 nM | Binding, DAT: inhibition threshold class (DAT): MT (Missed threshold of 50% inhibition at 10 μM concentration)

NCCc1c[nH]c2ccc(O)cc12 [Compound 5-HT, Serotonin, reference compound]
cAMP Hill (h5-HT7A [4]): 1.0±0.1 | β-arrestin Hill (5-HT7R [6]; agonist mode, Tango): 3.4±0.4

Clc1ccc(-c2n[nH]c3c2CCNCC3)cc1 [Compound 7, 3-(4-chlorophenyl)-1,4,5,6,7,8-hexahydropyrazolo[3,4-d]azepine]
Ki (5-HT1AR [7]): > 10000 nM | cAMP Emax % (h5-HT7A [10]): 94.7% | cAMP pEC50 (h5-HT7A [10]): 5.1±0.1 | EC50 (h5-HT7A [10]; read-out: cAMP EC50): 7790 nM | β-arrestin Emax % (5-HT7R [11]): 62.7% | β-arrestin pEC50 (5-HT7R [11]): 6.8±0.2
